TbHK1 inh – T. brucei hexokinase 1 inhibition; recombinant TbHK1, G6PDH-coupled NADH A340; inhibition, % at 10 µM; 220,000 compounds, 0.11% hits; AID 1430;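 active = inhibition of 50% or more in the single-dose primary screen; inactive = inhibition below 50%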
Runt-CBFb FRET – inhibitors of human RUNX1 Runt domain binding to CBFb; AID 1496; inhibition, % at 20 µM; Q01196+Q13951; Cerulean-Runt/Venus-CBFb FRET ratio 530/480, 1 h; 220,000 compounds, 0.46% hits;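 active = inhibition over about 50% at 20 µM in the single-dose screen, limit read from the data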;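 note: 0% = DMSO wells and 100% = excess unlabeled CBFb competitor control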
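Assay system: Cerulean-Runt domain fusion protein, energy donor; Signal: fluorescence energy transfer, 422 nm excitation, 530/480 nm emission; Timing: 1 h compound exposure, room temperature; Control set: unlabeled CBFb; Medium: Tris buffer pH 7.5 with salts and BSA; Compound: single test concentration of 20 µM, 1% DMSO final; Probe or stimulus: Venus-CBFb 100 nM.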
Runt-SMMHC FRET – Runt domain-CBFb-SMMHC interaction inhibition; Cerulean-Runt/Venus-CBFb-SMMHC FRET ratio 530/480, 1 h; inhibition, % at 20 µM; 220,000 compounds, 0.74% hits; AID 1434;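 active = mean inhibition across duplicate retests at 20 µM reaching about 50%, limit read from the data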;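 note: 0% = DMSO wells and 100% = wells with excess untagged CBFb-SMMHC; inhibitors lower the FRET ratio by blocking Runt binding to CBFb-SMMHC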
p97 ATPase inh – blocks human p97 ATPase activity; recombinant p97 ATPase, Kinase-Glo ATP luminescence, 3 h; inhibition, % at 8 µM; P55072; 220,000 compounds, 0.42% hits; AID 1481; in the data active = inhibition above about 15%;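 note: 0% = DMSO vehicle and 100% = wells lacking enzyme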
Hck Nef HTS – blocks Nef-activated human Hck kinase | P08631 | inhibition, % at 20 µM | 220,000 compounds, 0.68% hits | AID 463187 | Recombinant Hck-YEEI plus Nef, Z-Lyte FRET kinase assay;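 active = Hck-Nef kinase inhibition above about 50%, limit read from the data; inactive = inhibition below that limit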;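 note: 0% = DMSO with Hck plus Nef and 100% = Hck alone without Nef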
Target sequence (P08631 whole entry, looked up): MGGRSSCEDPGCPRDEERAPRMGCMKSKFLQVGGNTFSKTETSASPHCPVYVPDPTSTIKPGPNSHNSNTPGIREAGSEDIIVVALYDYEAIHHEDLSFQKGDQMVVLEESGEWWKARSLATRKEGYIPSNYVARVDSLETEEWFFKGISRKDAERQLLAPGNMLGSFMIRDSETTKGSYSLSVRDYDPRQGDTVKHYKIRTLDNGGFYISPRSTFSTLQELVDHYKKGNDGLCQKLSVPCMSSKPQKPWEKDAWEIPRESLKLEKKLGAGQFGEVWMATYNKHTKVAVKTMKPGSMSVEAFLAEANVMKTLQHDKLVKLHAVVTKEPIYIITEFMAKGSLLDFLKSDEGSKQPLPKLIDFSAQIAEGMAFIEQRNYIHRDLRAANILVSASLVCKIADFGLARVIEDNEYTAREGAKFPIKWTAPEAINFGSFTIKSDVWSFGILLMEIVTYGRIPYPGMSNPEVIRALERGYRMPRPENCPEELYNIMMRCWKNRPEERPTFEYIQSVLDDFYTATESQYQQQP
RanGTP-Imp inh – inhibitors of RanGTP-importin-beta interaction, primary screen, biochemical, FRET, CFP-Ran, YFP-importin-beta, homogeneous; cell-free CFP-Ran/YFP-importin-beta FRET ratio; inhibition, % (test concentration not listed); 300,000 compounds, 1.1% hits;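 active = more than half of the replicate wells show a fall in the fluorescence ratio signal beyond about 16%, limit read from the data, passing the limit was not always enough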;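 note: 0% = DMSO wells and 100% = Ran loaded with GDP instead of GTP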
YIC FRET counter – counter-screen for RanGTP-importin-beta inhibitors: YIC FRET probe | shares compounds with RanGTP-Imp inh | Purified YIC probe, intramolecular FRET ratio YFP/CFP | IC50, µM | 1,000 compounds, 40% hits | AID 435026;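 active = fitted half-maximal inhibitory concentration no more than tenfold above the top dose tested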
Hck-Nef confirm – confirmation of Hck-Nef kinase inhibitors | shares compounds with Hck Nef HTS | Recombinant Hck-YEEI:Nef, Z-Lyte FRET kinase assay | calls only at 10 µM | 1,300 compounds, 28% hits;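 active = average inhibition of at least 50%, with Z-scores no higher than 3 in both the phospho-tyrosine peptide and fluorescence counterscreens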
* marks the source's active call; other numbers are inactive results; i = inactive; ? = inconclusive; / = no result shown; + = active, no number. Sampled rows, rich in hits. Any-hit rate of the full collection: about 2.1%.

SMILES | TbHK1 inh | Runt-CBFb FRET | Runt-SMMHC FRET | p97 ATPase inh | Hck Nef HTS | RanGTP-Imp inh | YIC FRET counter | Hck-Nef confirm
CCCc1cc(C(=O)Cc2ccc(F)cc2)c(O)cc1O | -21.8 | -1.5 | -3.4 | -13.7 | -11.9 | -2.2 | / | /
Cc1ccc(C)c(N2CCN(C(=O)c3ccc4nc(-c5ccco5)c(-c5ccco5)nc4c3)CC2)c1 | -12.5 | -2.6 | -2.2 | 5.2 | 6.9 | 52.2* | / | /
CCOC(=O)C1=C(C)NC2=C(C(=O)C(C(=O)OCC)C(c3cccc(OC)c3)C2)C1c1ccccn1 (configuration not stated) | -14.9 | 35.1 | 88.8* | -2.9 | 30.3 | 26.3* | 21.4* | /
CSc1sc(-c2ccnc(SCCS(C)(=O)=O)n2)c(-c2ccccc2)c1C#N | -15.4 | 1.6 | 33.6 | 9.8 | 71.6* | -0.9 | / | i
C=CCOc1c(Br)cc(CNc2ccc(NC(=O)C(C)C)c(OC)c2)cc1OC | -7.9 | -14.1 | -37.0 | -0.2 | -0.5 | 26.5* | >50 | /
N#Cc1c(NC(=O)CN2CCN(S(=O)(=O)c3ccc4c(c3)OCCO4)CC2)sc2c1CCC2 | 26.4 | -2.7 | -8.4 | 5.4 | 53.4* | 1.9 | / | i
CCN1CCc2c(C#N)c(N3CCCCC3)nc(NCc3ccccc3)c2C1 | -9.3 | 17.4 | 23.1 | 1.6 | 7.2 | 1.1 | / | /
Cc1c(Cl)cccc1NC(=O)CCNC(=O)N1CC(=O)Nc2ccccc21 | / | / | / | / | / | 3.8 | / | /
CN1CCc2c(C#N)c(N3CCCCC3)nc(N3CCOCC3)c2C1 | -25.8 | / | / | 3.3 | 1.7 | 0.1 | / | /
O=C(NCCc1ccccc1)c1nccc2ccccc12 | / | / | / | / | / | -1.6 | / | /
Cc1ccc(C)c(NC(=S)N(C)CCc2ccccn2)c1 | 27.0 | -1.6 | -8.1 | 3.9 | -1.0 | 24.5* | >50 | /
Cc1ccc(S(=O)(=O)N2CCOCC2)cc1C(=O)Nc1ccc2c(c1)CCC2 | 24.1 | -2.4 | -2.1 | -0.2 | 1.4 | -1.1 | / | /
Fc1ccc(N/N=C/C=C/c2ccccc2)c(F)c1 | 0.5 | 1.2 | 1.3 | 4.4 | 3.0 | 20.0* | >50 | /
COc1ccc(/C=C2/SC(=O)N(CCC(=O)Nc3ccccc3C(=O)O)C2=S)cc1 | / | / | / | / | / | 1.6 | / | /
C=CCn1c(=O)c(C(=O)Nc2ccc(C)cc2)c(O)c2ccccc21 | / | / | / | / | / | 28.2* | >50 | /
O=c1cc(-c2ccccc2)oc2cc(OCc3ccccc3)cc(O)c12 | 11.1 | 1.1 | 2.7 | -1.2 | 18.3 | -3.5 | / | /
CCOC(=S)SCc1cn2ccccc2n1 | 0.0 | / | 6.8 | 3.2 | 10.7 | 1.4 | / | /
CC(C)[C@H](CO)N(Cc1cccc(F)c1)c1nc(Nc2cccc(Cl)c2)c2ncn(C(C)C)c2n1 | -31.4 | 2.4 | 3.1 | / | 68.0* | 0.2 | / | +
COc1ccccc1C1C=C(c2ccc(C)cc2)Nc2nnnn21 (configuration not stated) | 0.8 | -1.8 | -14.1 | -6.7 | -0.4 | -2.1 | / | /
C=CCN(CC=C)C(=O)c1cc(Cl)ccc1[N+](=O)[O-] | 18.5 | 0.7 | -1.9 | -0.4 | 64.4* | 0.4 | / | i
Cc1cc(C)nc(Nc2cccc(Cl)c2)n1 | / | / | / | / | / | 8.2 | / | /
CCCCNC(=O)O[C@@H]1C[C@H]2CCC(=O)N3CC[C@@H](C1)[C@@H]23 | / | / | / | / | / | -2.4 | / | /
Cc1ccccc1Nc1ncnc2c1cnn2-c1ccccc1 | 7.6 | 0.9 | 2.1 | -3.0 | 56.0* | -1.1 | / | +
COC(=O)C1=CNC=C(C(=O)OC)C1c1cccc2ccccc12 | / | / | / | / | / | 0.3 | / | /
O=C(Cc1c2ccccc2nc2ccccc12)c1ccccc1 | -11.4 | 126.4* | 115.1* | 1.8 | 7.4 | 22.0* | >50 | /
SMILES | TbHK1 inh | Runt-CBFb FRET | Runt-SMMHC FRET | p97 ATPase inh | Hck Nef HTS | RanGTP-Imp inh | YIC FRET counter | Hck-Nef confirm
CCN(CC)Cc1c(O)ccc2c(C)c(CC(=O)OC)c(=O)oc12 | -30.9 | 116.8* | 80.2* | 4.2 | 73.2* | 31.6* | 13.6* | /
COc1ccc(-n2nc3cc(C)c(NC(=O)CC(C)C)cc3n2)cc1 | -9.2 | -2.3 | 1.5 | 1.5 | 0.5 | ? | / | /
CC(C)(CC(=O)O)CC(=O)Nc1ccc(Cl)c(Cl)c1 | -3.9 | 2.4 | -1.4 | 3.6 | 12.3 | 0.7 | / | /
O=C1/C(=C/c2cccs2)Sc2ccccc21 | -8.1 | -1.1 | -2.8 | 2.3 | 5.5 | 18.8* | ? | /
CCCc1cc(=O)oc2c(CN3CCCC3)c(O)c(Cl)cc12 | -35.5 | 98.1* | 159.8* | 0.9 | 116.3* | 61.6* | 27.2* | i
COC(=O)C1=C(C)N(Cc2ccc(C)cc2)C(=O)/C1=C\c1ccc(O)c(OC)c1 | -13.5 | 27.1 | 6.2 | -3.6 | -0.9 | -3.2 | / | /
O=C(COc1ccc(Cl)cc1)Nc1ccc2c(c1)C(=O)NC2=O | / | / | / | / | / | -1.6 | / | /
CO/N=C\c1cc(C(=O)c2ccc(Cl)cc2Cl)cn1C | 5.3 | 0.0 | 2.6 | -10.8 | -30.8 | 31.6* | >50 | /
CS(=O)(=O)N(CC(=O)N/N=C/c1ccc(OCC(=O)N2CCOCC2)cc1)c1ccccc1Cl | 30.3 | -2.0 | 0.4 | 3.6 | 128.9* | -4.7 | / | i
COc1ccc(C2CC(c3cccs3)=NN2c2ccc(C=O)cc2)cc1 (configuration not stated) | 15.0 | 4.0 | 73.1* | 6.2 | 53.9* | -48.0 | / | i
N=c1oc2ccccc2cc1-c1nc(-c2ccc(Cl)cc2)cs1 | -6.9 | -45.7 | -149.8 | -4.1 | -0.7 | 16.7* | 32.3* | /
CCOc1ccc(-n2c(N)c(C(=O)NCc3ccco3)c3nc4ccccc4nc32)cc1 | -16.9 | 34.7 | 86.0* | 3.9 | 52.9* | 25.1* | 20.8* | i
O=C(Nc1ccc(N2CCCC2)cc1)C(c1ccccc1)c1ccccc1 | 35.7 | 3.0 | 5.6 | 12.3 | 58.6* | -3.6 | / | i
CC1CCCCC1NC(=O)c1c(O)nc2ccccn2c1=O (configuration not stated) | / | / | / | / | / | 0.6 | / | /
CCCOc1ccc(C2C(C(=O)OC)=CN(CCOC)C=C2C(=O)OC)cc1 | -4.3 | 88.0* | / | -3.9 | 55.5* | 25.5* | 16.7* | /
S=c1[nH]nc(-c2n[nH]c3c2CCC3)n1/N=C/C=C/c1ccco1 | -32.2 | 27.7 | 15.6 | 7.3 | 75.3* | 3.7 | / | i
CCOc1ccccc1NC(=O)C1CCN(C(=O)c2cccs2)CC1 | 5.8 | -0.2 | 0.8 | -5.9 | 20.2 | 2.8 | / | /

Screens deposited in PubChem by several laboratories.
